A1 apoptosis 2 = compounds inhibiting A1, read as caspase activation; MEF A1-2A-BIM cells, caspase-Glo luminescence, 3 h; percent of clofoctol response, DMSO zero; caspase activation, % (concentration not given with the values); 24,000 tested, under 10 active; AID 2465; in the data active = caspase activation above about 5.9%
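Evaluation: Caspase-3/7 activity from luminescence increase | Assay system: A1-2A-BIM mouse embryonic fibroblasts | Quantity: 2500 MEF cells/well | Medium: RPMI-1640 plus 10% FBS | Detection: Caspase-Glo 3/7 luminescence, 1 h at room temperature | Dosing: 50 nL compound per well, pinned | Timing: Cells settled overnight, compound exposure 3 h at 37 °C, 5% CO2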
T cruzi HTS = blocks T. cruzi growth inside host cells; intracellular Trypanosoma cruzi in host cells, plate reader; activity score (inhibition), % at 5.01 µM; hit rate 4.9% among 22,000; in the data active = activity score above about 55%;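 also: parasites and compound incubated about four days before reading; 0% = median of neutral control wells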
INS-1E ATP HTS = INS-1E beta cell protection from cytokine death; protection from cytokine-induced ATP loss, % at 10 µM; hit rate 0.1% among 20,000; AID 488910; INS-1E cytokine-induced death, ATP luminescence, 48 h; normalised: neutral wells 0, positive control 100;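 active = mean replicate protection from cytokine-induced ATP loss at least 50% and at least 75% of replicates each reaching 50%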
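Test system: INS-1E rat cells | Quantity: 8000 cells per well | Medium: Phenol-red-free RPMI with 5% fetal bovine serum | Reagent: Cytokine cocktail of IFN-γ, TNF-α and IL-1β | Doses: One compound concentration, pin transfer | Timing: 48 h co-treatment, 10 min post-lysis read | Technique: Luminescent ATP assay (CellTiter-Glo)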
Numbers without * were called inactive. Only a selection was taken, and hits are over-represented in it overall.

How did [N-]=[N+]=Nc1ccccc1C[C@@]1(C(=O)NCC(O)CO)N=C(c2ccc(OCCCO)cc2)O[C@@H]1c1ccccc1 (stereo partly specified) do in these assays?
A1 apoptosis 2: -1

Results for O=C(NCCCn1cc(C(=O)NO)nn1)Nc1ccccc1 ?
A1 apoptosis 2: 1

How did C[C@H]1CN([C@@H](C)CO)C(=O)Cc2cc(NS(=O)(=O)c3ccc(F)cc3)ccc2O[C@@H]1CN(C)Cc1ccc(C(F)(F)F)cc1 do in these assays?
T cruzi HTS: 61*; INS-1E ATP HTS: -17

How did O=C(CCCCCCC(=O)N/N=C/c1ccc(O)c(O)c1)NO do in these assays?
T cruzi HTS: -8; INS-1E ATP HTS: 16

What do the screens show for `COc1ccc(S(=O)(=O)N(C)C[C@@H]2Oc3c(NS(=O)(=O)c4ccccc4)cccc3C(=O)N([C@@H](C)CO)C[C@H]2C)cc1`?
A1 apoptosis 2: -1; T cruzi HTS: 15; INS-1E ATP HTS: 10

Results for C[C@H]1CN([C@@H](C)CO)C(=O)c2cccc(NC(=O)c3cnccn3)c2O[C@H]1CN(C)Cc1ccc(C(=O)Nc2ccccc2N)cc1 ?
A1 apoptosis 2: 1; T cruzi HTS: 67*; INS-1E ATP HTS: -21

Results for C[C@@H]1CN([C@@H](C)CO)C(=O)c2cccc(NC(=O)Nc3ccc(C(F)(F)F)cc3)c2O[C@H]1CN(C)S(=O)(=O)c1ccc(Cl)cc1 ?
A1 apoptosis 2: 0; T cruzi HTS: 80*; INS-1E ATP HTS: -17

What do the screens show for `C[C@H]1CN([C@@H](C)CO)C(=O)c2cc(N(C)C)ccc2O[C@H]1CN(C)Cc1ccc(C(=O)Nc2ccccc2N)cc1`?
T cruzi HTS: 17; INS-1E ATP HTS: 6

Results for CC(C)NC(=O)Nc1cccc2c1O[C@H](CN(C)Cc1ccc(Oc3ccccc3)cc1)[C@H](C)CN([C@@H](C)CO)C2=O ?
A1 apoptosis 2: 0; T cruzi HTS: -1; INS-1E ATP HTS: -22

How did C[C@H]1CN([C@@H](C)CO)C(=O)c2cc(NS(=O)(=O)c3ccccc3)ccc2O[C@H]1CN(C)Cc1ccc(C(F)(F)F)cc1 do in these assays?
T cruzi HTS: 62*

How did C[C@@H]1CN([C@H](C)CO)C(=O)c2cccc(NS(=O)(=O)c3cccs3)c2O[C@@H]1CN(C)Cc1ccc(C(=O)O)cc1 do in these assays?
A1 apoptosis 2: 0; T cruzi HTS: 68*; INS-1E ATP HTS: 14

How did [N-]=[N+]=NCc1ccccc1C[C@@]1(C(=O)NCC(O)CO)N=C(c2ccc(OCCCO)cc2)O[C@@H]1c1ccccc1 (stereo partly specified) do in these assays?
A1 apoptosis 2: 5.9*

Results for C=CC1c2cc(O)c(OC)cc2CCN1Cc1cc2c(cc1Br)OCO2 (stereo unspecified) ?
A1 apoptosis 2: 1

Results for COc1ccc(NC(=O)N(C)C[C@@H]2Oc3ncc(C#Cc4ccc(C(F)(F)F)cc4)cc3C(=O)N([C@H](C)CO)C[C@@H]2C)cc1 ?
A1 apoptosis 2: 0; T cruzi HTS: 83*

How did COc1ccc(S(=O)(=O)Nc2ccc3c(c2)C(=O)N([C@H](C)CO)C[C@H](C)[C@@H](CN(C)Cc2ccc(Cl)c(Cl)c2)OCCCC[C@H](C)O3)cc1 do in these assays?
A1 apoptosis 2: 0

What do the screens show for `C[C@@H]1CN([C@H](C)CO)C(=O)c2cccc(NC(=O)c3nc4ccccc4s3)c2O[C@@H]1CN(C)CC1CCCCC1`?
T cruzi HTS: 13; INS-1E ATP HTS: -48

Results for Cc1cccc(CN(C)C[C@@H]2Oc3ncc(C#Cc4ccccc4)cc3C(=O)N([C@H](C)CO)C[C@@H]2C)c1 ?
A1 apoptosis 2: 0; T cruzi HTS: 74*

Results for O=C(CCCCCCC(=O)Nc1ccccc1O)N/N=C/c1ccncc1Br ?
A1 apoptosis 2: 1; T cruzi HTS: 6; INS-1E ATP HTS: 2

How did Cc1ccc(S(=O)(=O)Nc2ccc3c(c2)CC(=O)N([C@@H](C)CO)C[C@H](C)[C@@H](CN(C)S(=O)(=O)c2ccc(C)cc2)O3)cc1 do in these assays?
T cruzi HTS: -6; INS-1E ATP HTS: 2

What do the screens show for `CC(C)(C)OC(=O)N1CCC[C@H]1/C=N/NC(=O)CCCCC(=O)NO`?
T cruzi HTS: -4; INS-1E ATP HTS: 2

Results for COc1ccc(S(=O)(=O)Nc2ccc3c(c2)C(=O)N([C@@H](C)CO)C[C@@H](C)[C@@H](CN(C)Cc2ccc(Cl)c(Cl)c2)O3)cc1 ?
A1 apoptosis 2: 1; T cruzi HTS: 12; INS-1E ATP HTS: -25

How did CC(C)NC(=O)Nc1cccc2c1O[C@@H](CN(C)Cc1ccc(Oc3ccccc3)cc1)[C@H](C)CN([C@H](C)CO)C2=O do in these assays?
A1 apoptosis 2: 0; T cruzi HTS: 57*; INS-1E ATP HTS: -7

How did C[C@H]1CN([C@@H](C)CO)C(=O)Cc2cc(NC(=O)c3ccncc3)ccc2O[C@H]1CN(C)Cc1ccc(-c2ccccc2)cc1 do in these assays?
T cruzi HTS: 78*; INS-1E ATP HTS: -9

How did C[C@@H]1CCCCO[C@H](CN(C)C(=O)Nc2ccc(C(F)(F)F)cc2)[C@H](C)CN([C@H](C)CO)C(=O)c2cc(NC(=O)C3CCCCC3)ccc2O1 do in these assays?
A1 apoptosis 2: -1

Results for CC(C)=CCC[C@@H](C)C/C=N/NC(=O)c1cccc(C(=O)NO)c1 ?
A1 apoptosis 2: 0; T cruzi HTS: -4; INS-1E ATP HTS: -5

What do the screens show for `C[C@@H]1CN([C@@H](C)CO)C(=O)c2cccc(NC(=O)Nc3ccccc3)c2O[C@@H]1CN(C)Cc1ccc(Oc2ccccc2)cc1`?
T cruzi HTS: -16; INS-1E ATP HTS: -44

How did C[C@H](CO)N1C[C@H](C)[C@H](CN(C)Cc2ccc(Oc3ccccc3)cc2)Oc2ccc(N(C)C)cc2CC1=O do in these assays?
T cruzi HTS: 34; INS-1E ATP HTS: -16

What do the screens show for `Cc1ccc(S(=O)(=O)N(C)C[C@H]2Oc3c(NC(=O)c4nc5ccccc5s4)cccc3C(=O)N([C@H](C)CO)C[C@@H]2C)cc1`?
T cruzi HTS: 89*; INS-1E ATP HTS: -18

Results for C[C@@H]1CN([C@H](C)CO)C(=O)c2cccc(NS(=O)(=O)c3ccccc3)c2O[C@H]1CN(C)Cc1ccc(C(=O)Nc2ccccc2N)cc1 ?
T cruzi HTS: 47; INS-1E ATP HTS: -10

Results for C[C@@H]1CN([C@@H](C)CO)C(=O)Cc2cc(NS(=O)(=O)c3ccc(F)cc3)ccc2O[C@@H]1CN(C)S(=O)(=O)c1ccc(Cl)cc1 ?
T cruzi HTS: 65*; INS-1E ATP HTS: -12

What do the screens show for `O=C1O[C@H](c2ccccc2)[C@H](c2ccccc2)N2[C@H]1[C@@H](C(=O)NC[C@H](O)c1ccccc1)[C@]1(C(=O)Nc3ccc(C#CCCO)cc31)[C@H]2c1ccccc1OCCO`?
A1 apoptosis 2: 1

How did C[C@@H]1CN([C@H](C)CO)C(=O)Cc2cc(NC(=O)Nc3ccc(C(F)(F)F)cc3)ccc2O[C@@H]1CN(C)Cc1ccncc1 do in these assays?
A1 apoptosis 2: 0; T cruzi HTS: 65*; INS-1E ATP HTS: 2

How did C[C@@H]1CN([C@@H](C)CO)C(=O)c2cccc(NC(=O)c3ccc(-c4nccs4)cc3)c2O[C@@H]1CN(C)Cc1ccc(Cl)c(Cl)c1 do in these assays?
A1 apoptosis 2: 0; T cruzi HTS: 35; INS-1E ATP HTS: -47

How did C[C@@H]1CN([C@H](C)CO)C(=O)c2cccc(NS(=O)(=O)c3cn(C)cn3)c2O[C@@H]1CN(C)CC1CCCCC1 do in these assays?
A1 apoptosis 2: 1; T cruzi HTS: 60*; INS-1E ATP HTS: 1

Results for O=C(CCCCCC(=O)Nc1ccccc1O)N/N=C/c1cccc(C(=O)O)c1 ?
A1 apoptosis 2: 1; T cruzi HTS: -4; INS-1E ATP HTS: -15
